# Assay results taken from ChEMBL document CHEMBL4038302, “Fibroblast Activation Protein α Activated Tripeptide Bufadienolide Antitumor Prodrug with Reduced Cardiotoxicity” (J Med Chem, 2017).
# Calls of active or inactive are those of the source. The calls are words filed in the database; no cut-off is given here.
# Assays:
# MDA-MB-231 [1] = assay: Antitumor activity against human MDA-MB-231 cells xenografted in BALB/C nude mouse assessed as decrease in tumor weight at 4 umol/kg, iv administered starting on day 5 measured after day 22; format: functional, organism-based
# Summary of the method: (§1)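 Female BALB/C mice inoculated subcutaneously in the back with 1 × 10^7 MDA-MB-231 cells in Matrigel–PBS (1:1). From day 5, daily iv dosing in 5% Solutol-HS15 vehicle, with a vehicle control group. Tumours measured by caliper every 2 days (v = 0.5 × a × b²); tumour weight as mean ± SEM, n = 6, one-way ANOVA with Tukey's test.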
# [2] = Acute toxicity in iv dosed Kunming mouse measured less than 4 hrs post dose; format: organism-based; settings: in vivo
# Summary of the method: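 Kunming mice (22.0−28.0 g), half male and half female, 10 groups of n = 10. Single iv dose on day 1 across five levels per compound (prodrug 29.98–50.00 μmol/kg; arenobufagin 4.50–8.00 μmol/kg). Watched continuously for 8 h for abnormal behaviour and deaths, then intermittently for 2 weeks, and sacrificed day 14. LD50 by Bliss method.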
# MDA-MB-231 [3] = assay: Antiproliferative activity against human MDA-MB-231 cells transfected with pCMV6 incubated for 48 hrs by MTT assay; format: functional, cell-based; settings: MDA-MB-231, 48 h
# Summary of the method: (§2)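 Cells grown in DMEM with 10% FBS and 1% penicillin-streptomycin at 37 °C, 5% CO2; 10% heat-inactivated FBS used during cytotoxicity testing to exclude serum FAP activity. Viability read by MTT; IC50 as mean ± SEM of at least three independent experiments. Transfected lines were made from MDA-MB-231 with human FAPα plasmid or empty pCMV6-Entry vector and checked by Western blot at 48 h.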
# Mus musculus [4] = assay: Toxicity in BALB/C nude mouse xenografted with human MDA-MB-231 cells assessed as abnormal food intake at 12 umol/kg, iv administered starting on day 5 measured after day 22; format: organism-based; settings: in vivo
# MDA-MB-231 [5] = assay: Antitumor activity against human MDA-MB-231 cells xenografted in BALB/C nude mouse at 4 umol/kg, iv administered starting on day 5 measured after day 22 by Ki67 staining-based assay relative to control; format: functional
# Summary of the method: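 Female BALB/C nude mice, MDA-MB-231 cells (1 × 10^7) injected subcutaneously in Matrigel–PBS 1:1. Daily iv dosing in 5% HS15 vehicle from day 5. Tumours fixed and paraffin-embedded, 5 μm sections, anti-Ki67 IHC, read blind by a pathologist. Proliferative index by image analysis, n = 6. Compared with 5% HS15 control by one-way ANOVA and Tukey's test.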
# Mus musculus [6] = assay: Toxicity in BALB/C nude mouse xenografted with human MDA-MB-231 cells assessed as abnormal behavioral at 12 umol/kg, iv administered starting on day 5 measured after day 22; format: organism-based; settings: in vivo
# Mus musculus [7] = assay: Toxicity in BALB/C nude mouse xenografted with human MDA-MB-231 cells assessed as histopathologic change in lungh at 12 umol/kg, iv administered starting on day 5 measured after day 22 by hematoxylin-eosin staining-based assay; format: organism-based; settings: in vivo
# Summary of the method: (§3)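 Tissues from dosed xenograft mice fixed for 24 h and paraffin-embedded. Sections of 5 μm, H&E stained; heart, liver, spleen, lung, kidney and femur examined by a pathologist blind to treatment.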
# [8] = Safety index, ratio of test compound LD50 to arenobufagin LD50 for Kunming mouse; format: ADME; settings: in vivo
# Summary of the method: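 LD50 from single-dose iv acute toxicity in Kunming mice (five dose levels per compound, n = 10 per group, 14-day observation), calculated by Bliss method; ratio taken against arenobufagin LD50.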
# Mus musculus [9] = assay: Cardiotoxicity in BALB/C nude mouse xenografted with human MDA-MB-231 cells assessed as cytoplasmic vacuolization at 12 umol/kg, iv administered starting on day 5 measured after day 22 by hematoxylin-eosin staining-based assay; format: toxicity, organism-based; settings: in vivo; summary of the method: as §3
# Mus musculus [10] = assay: Toxicity in BALB/C nude mouse xenografted with human MDA-MB-231 cells assessed as histopathologic change in spleen at 12 umol/kg, iv administered starting on day 5 measured after day 22 by hematoxylin-eosin staining-based assay; format: organism-based; settings: in vivo; summary of the method: as §3
# MDA-MB-231 [11] = assay: Antiproliferative activity against FAP-alpha deficient human MDA-MB-231 cells incubated for 48 hrs by MTT assay; format: functional, cell-based; settings: MDA-MB-231, 48 h; summary of the method: as §2
# MDA-MB-231 [12] = assay: Antitumor activity against human MDA-MB-231 cells xenografted in BALB/C nude mouse assessed as tumor weight at 12 umol/kg, iv administered starting on day 5 measured after day 22 (reference value: 0.67 +/- 0.14 g); format: functional; summary of the method: as §1
# Mus musculus [13] = assay: Toxicity in BALB/C nude mouse xenografted with human MDA-MB-231 cells assessed as histopathologic change in femur at 12 umol/kg, iv administered starting on day 5 measured after day 22 by hematoxylin-eosin staining-based assay; format: organism-based; settings: in vivo; summary of the method: as §3
# Mus musculus [14] = assay: Cardiotoxicity in BALB/C nude mouse xenografted with human MDA-MB-231 cells assessed as change in left ventricular internal diastole dimension at 12 umol/kg, iv administered starting on day 5 measured after day 22 by echocardiography; format: toxicity, organism-based; settings: in vivo
# Summary of the method: (§4)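 Same MDA-MB-231 xenograft mice, given daily iv doses in 5% HS15 from day 5. After 22 days of dosing, transthoracic echocardiography with a 21 MHz transducer under 1.5% isoflurane, supine. M-mode images taken from the parasternal short-axis view at the papillary muscle; IVSd, IVSs, LVIDd and LVIDs derived, n = 6.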
# Mus musculus [15] = assay: Toxicity in BALB/C nude mouse xenografted with human MDA-MB-231 cells assessed as body weight change at 12 umol/kg, iv administered starting on day 5 measured after day 22; format: organism-based; settings: in vivo
# Mus musculus [16] = assay: Cardiotoxicity in BALB/C nude mouse xenografted with human MDA-MB-231 cells assessed as change in interventricular septal diastole dimension at 12 umol/kg, iv administered starting on day 5 measured after day 22 by echocardiography; format: toxicity, organism-based; settings: in vivo; summary of the method: as §4
# Mus musculus [17] = assay: Cardiotoxicity in BALB/C nude mouse xenografted with human MDA-MB-231 cells assessed as change in interventricular septal systole dimension at 12 umol/kg, iv administered starting on day 5 measured after day 22 by echocardiography; format: toxicity, organism-based; settings: in vivo; summary of the method: as §4
compound,measurement,setting,value
C[C@]12CC[C@H](OC(=O)[C@H](Cc3c[nH]c4ccccc34)NC(=O)[C@@H]3CCCN3C(=O)CNC(=O)OCc3ccccc3)C[C@H]1CC[C@@H]1[C@@H]2[C@H](O)C(=O)[C@]2(C)[C@@H](c3ccc(=O)oc3)CC[C@]12O,Activity,MDA-MB-231 [1],Active
same,LD50 at 4 h,[2],44 µmol/kg
same,IC50,MDA-MB-231 [3],24 nM
same,Activity,Mus musculus [4],Non-Toxic
same,Activity,MDA-MB-231 [5],45 - 50%
same,Activity,Mus musculus [6],Non-Toxic
same,Activity,Mus musculus [7],Non-Toxic
same,selectivity ratio,[8],6.5
same,Activity,Mus musculus [9],Non-Toxic
same,Activity,Mus musculus [10],Non-Toxic
same,IC50,MDA-MB-231 [11],27 nM
same,Activity,MDA-MB-231 [12],0.43 g
same,Activity,Mus musculus [13],Non-Toxic
same,Activity,Mus musculus [14],Non-Toxic
same,Activity,Mus musculus [15],Non-Toxic
same,Activity,Mus musculus [16],Non-Toxic
same,Activity,Mus musculus [17],Non-Toxic
